Active and inactive are the calls of the source. The rule behind the calls is not given here.
Legend:
[1] = test system: Plasmodium falciparum; assay: Antimalarial activity against chloroquine-sensitive Plasmodium falciparum NF54 infected in RBC after 72 hrs by [3H]hypoxanthine incorporation assay in presence of 50 % serum; type: functional, organism-based
[2] = test system: Plasmodium berghei; assay: Antimalarial activity against GFP-transfected Plasmodium berghei ANKA in mouse blood assessed as inhibition of schizont maturation after 48 hrs by [3H]hypoxanthine incorporation assay relative to control; type: functional, organism-based
[3] = test system: Plasmodium berghei; assay: Antimalarial activity against GFP-transfected Plasmodium berghei ANKA in mouse blood assessed as inhibition of schizont maturation after 72 hrs by [3H]hypoxanthine incorporation assay; type: functional, organism-based
[4] = test system: Plasmodium berghei; assay: Antimalarial activity against GFP-transfected Plasmodium berghei ANKA in mouse blood assessed as inhibition of schizont maturation compound incubated for 16 hrs followed by 8 hrs of [3H]hypoxanthine incorporation; type: functional, organism-based
[5] = test system: Plasmodium falciparum; assay: Antimalarial activity against chloroquine-sensitive Plasmodium falciparum NF54 infected in RBC after 48 hrs by [3H]hypoxanthine incorporation assay in presence of 0.5 % albumax; type: functional, organism-based
[6] = test system: Plasmodium falciparum; assay: Antimalarial activity against chloroquine-sensitive Plasmodium falciparum NF54 infected in RBC after 72 hrs by [3H]hypoxanthine incorporation assay in presence of 0.5 % albumax; type: functional, organism-based
[7] = test system: Plasmodium falciparum; assay: Antimalarial activity against chloroquine-resistant Plasmodium falciparum K1 infected in RBC by [3H]hypoxanthine incorporation assay in presence of 50 % serum; type: functional, organism-based
[8] = test system: Plasmodium falciparum; assay: Antimalarial activity against chloroquine-resistant Plasmodium falciparum K1 infected in RBC by [3H]hypoxanthine incorporation assay in presence of 0.5 % albumax; type: functional, organism-based
[9] = test system: Plasmodium falciparum; assay: Antimalarial activity against chloroquine-sensitive Plasmodium falciparum NF54 infected in RBC after 24 hrs by [3H]hypoxanthine incorporation assay in presence of 0.5 % albumax; type: functional, organism-based
[10] = Metabolic stability in mouse liver microsomes; type: ADME, Microsome; conditions: read-out: Stability
How it was run: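 In vitro metabolic stability was measured with a mouse liver microsomal preparation and expressed as intrinsic clearance in µl/(min mg).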

[11] = test system: Plasmodium berghei; assay: Antimalarial activity against GFP-transfected Plasmodium berghei ANKA infected in mouse assessed as reduction in parasitemia at 100 mg/kg, po administered as single dose measured after 72 hrs by flow cytometry; type: functional; parameters: scale not given: the % may be the effect or the level left
[12] = test system: Plasmodium berghei; assay: Antimalarial activity against GFP-transfected Plasmodium berghei ANKA infected in mouse assessed as increase in host survival time at 100 mg/kg, po administered as single dose […]; type: functional
How it was run: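 P. berghei-infected mouse model; a single oral dose of 100 mg/kg. Parasitemia was expressed relative to untreated control animals. Mean survival time in days was compared with that of untreated mice.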

SMILES	IC50 [1]	Activity [2]	Activity [3]	IC50 [4]	IC50 [5]	IC50 [6]	IC50 [7]	IC50 [8]	IC50 [9]	microsomal CLint [10]	Activity [11]	Survival [12]
Cc1cc(Nc2ccc(C(=O)N[C@@H](Cc3ccccc3)[C@H](O)CN[C@H](C)c3ccccc3)cc2)cc(C)n1	23 nM	Active	Active	329 nM	11 nM	8.7 nM	20 nM	9 nM	198 nM	–	–	–
Cc1cc(Nc2ccc(C(=O)N[C@@H](Cc3ccccc3)[C@H](O)CN[C@H](C)c3ccccc3)cc2)ccn1	29 nM	Active	Active	228 nM	–	9.8 nM	26 nM	16 nM	173 nM	69 µL/min/mg	33%	3 days
C[C@@H](NC[C@@H](O)[C@H](Cc1ccccc1)NC(=O)c1cccc(S(=O)(=O)N2CCN(C)CC2)c1)c1ccccc1	138 nM	–	–	–	–	98 nM	–	–	–	908 µL/min/mg	–	–
CCCN(CCC)Cc1cc(CNC[C@@H](O)[C@H](Cc2ccccc2)NC(=O)c2ccc(N3CCN(C)CC3)cc2)ccc1O	42 nM	–	–	140 nM	50 nM	65 nM	9.5 nM	13 nM	69 nM	90 µL/min/mg	87%	7 days
CCCN(CCC)C(=O)c1ccc(C(=O)N[C@@H](Cc2ccccc2)[C@H](O)CN[C@H](C)c2ccccc2)cc1	6.5 nM	–	–	> 500 nM	–	1.6 nM	–	–	> 500 nM	> 1250 µL/min/mg	–	–
C[C@@H](NC[C@@H](O)[C@H](Cc1ccccc1)NC(=O)c1ccc(Nc2ccc(O)c(CN3CCCC3)c2)cc1)c1ccccc1	4.9 nM	–	–	–	< 7.8 nM	17 nM	< 7.8 nM	< 7.8 nM	174 nM	–	–	–
CCCN(CCC)Cc1cc(C(=O)N[C@@H](Cc2ccccc2)[C@H](O)CN[C@H](C)c2ccccc2)ccc1O	334 nM	–	–	> 500 nM	83 nM	118 nM	–	–	151 nM	–	–	–
CCN(CC)Cc1cc(Nc2ccc(C(=O)N[C@@H](Cc3ccccc3)[C@H](O)CNC3CCCC3)cc2)ccc1O	51 nM	–	–	–	–	78 nM	44 nM	54 nM	–	–	–	–
C[C@@H](NC[C@@H](O)[C@H](Cc1ccccc1)NC(=O)c1ccc(Nc2ccc(CN3CCCCC3)c(O)c2)cc1)c1ccccc1	3.3 nM	–	–	172 nM	< 7.8 nM	3.6 nM	–	–	25 nM	415 µL/min/mg	–	–
C[C@@H](NC[C@@H](O)[C@H](Cc1ccccc1)NC(=O)c1ccc(N2CCN(C)CC2)cc1)c1ccccc1	8.5 nM	–	–	> 500 nM	–	8.7 nM	32 nM	19 nM	> 500 nM	80 µL/min/mg	–	–
C[C@@H](NC[C@@H](O)[C@H](Cc1ccccc1)NC(=O)c1cccc(O)c1CN1CCCCC1)c1ccccc1	5.9 nM	–	–	> 500 nM	< 7.8 nM	4.9 nM	–	–	235 nM	–	–	–
CCCN(CCC)Cc1cc(CNC[C@@H](O)[C@H](Cc2ccccc2)NC(=O)c2ccc(Nc3ccnc(C)c3)cc2)ccc1O	80 nM	–	–	–	–	158 nM	93 nM	149 nM	–	–	–	–
C[C@@H](NC[C@@H](O)[C@H](Cc1ccccc1)NC(=O)c1ccc(Nc2ccncc2)cc1)c1ccccc1	36 nM	Active	Active	307 nM	26 nM	20 nM	48 nM	27 nM	169 nM	112 µL/min/mg	–	–
CN1CCN(c2ccc(C(=O)N[C@@H](Cc3ccccc3)[C@H](O)CNCc3ccc(O)c(CN4CCCCC4)c3)cc2)CC1	57 nM	–	–	–	102 nM	120 nM	28 nM	36 nM	158 nM	–	–	–
CCCN(CCC)Cc1cc(Nc2ccc(C(=O)N[C@@H](Cc3ccccc3)[C@H](O)CN[C@H](C)c3ccccc3)cc2)ccc1O	13 nM	–	–	–	11 nM	9.4 nM	< 7.8 nM	11 nM	77 nM	–	–	–
CCN(CC)Cc1cc(Nc2cccc(C(=O)N[C@@H](Cc3ccccc3)[C@H](O)CNC3CCCC3)c2)ccc1O	67 nM	–	–	–	–	23 nM	127 nM	30 nM	–	–	–	–
CCCN(CCC)C(=O)c1cccc(C(=O)N[C@@H](Cc2ccccc2)[C@H](O)CNC2CCCC2)c1	–	–	–	–	–	7.1 nM	36 nM	12 nM	–	–	–	–
CCCN(CCC)C(=O)c1cccc(C(=O)N[C@@H](Cc2ccccc2)[C@H](O)CN[C@H](C)c2ccccc2)c1	10 nM	–	–	> 500 nM	< 3.1 nM	2 nM	–	–	> 500 nM	> 1250 µL/min/mg	–	–
C[C@@H](NC[C@@H](O)[C@H](Cc1ccccc1)NC(=O)c1ccc(N(C)c2ccncc2)cc1)c1ccccc1	35 nM	Active	Active	> 500 nM	27 nM	21 nM	42 nM	38 nM	249 nM	180 µL/min/mg	–	–
CCCN(CCC)Cc1cc(C2CCC(NC[C@@H](O)[C@H](Cc3ccccc3)NC(=O)c3ccc(N4CCN(C)CC4)cc3)CC2)ccc1O (some centres not stated)	–	–	–	143 nM	19 nM	19 nM	–	–	20 nM	74 µL/min/mg	–	–
C[C@@H](NC[C@@H](O)[C@H](Cc1ccccc1)NC(=O)c1ccc(N(C)C2CCN(C)CC2)cc1)c1ccccc1	14 nM	–	–	–	< 7.8 nM	4.4 nM	–	7.1 nM	> 500 nM	71 µL/min/mg	–	–
C[C@@H](NC[C@@H](O)[C@H](Cc1ccccc1)NC(=O)c1ccc(NC2CCN(C)CC2)cc1)c1ccccc1	12 nM	–	–	–	< 7.8 nM	4 nM	16 nM	7 nM	> 500 nM	76 µL/min/mg	–	–
C[C@@H](NC[C@@H](O)[C@H](Cc1ccccc1)NC(=O)c1ccc(CN2CCCCC2)c(O)c1)c1ccccc1	5.9 nM	–	–	–	–	4.9 nM	7.8 nM	< 7.8 nM	–	–	–	–
C[C@@H](NC[C@@H](O)[C@H](Cc1ccccc1)NC(=O)c1ccc(C(=O)N2CCN(C)CC2)cc1)c1ccccc1	< 0.6 nM	–	–	> 500 nM	–	0.6 nM	–	–	> 500 nM	75 µL/min/mg	–	–
C[C@@H](NC[C@@H](O)[C@H](Cc1ccccc1)NC(=O)c1ccc(C(=O)N2CCCCC2)cc1)c1ccccc1	1.3 nM	–	–	> 500 nM	–	0.9 nM	–	–	> 500 nM	860 µL/min/mg	–	–
